Screening results as filed in PubChem.
Hits are enriched below; roughly 1.6% of the tested compounds scored in any of these assays.
ARFGAP1 inhibitor: inhibits rat ARF GTPase activating protein 1; AID 651572; Arfgap1-stimulated ARF1 GTP hydrolysis, GDP FP detection; inhibition, % at 16.5 µM; Q62848; 360,000 tested, 0.26% active;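 active means inhibition above a per-plate limit, mean inhibition of low control wells plus 3 SD, cut at about 25% in these data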;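 further: 0% = DMSO wells with enzyme and 100% = wells lacking Arfgap1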
Target sequence (Q62848 1-136 limits assumed): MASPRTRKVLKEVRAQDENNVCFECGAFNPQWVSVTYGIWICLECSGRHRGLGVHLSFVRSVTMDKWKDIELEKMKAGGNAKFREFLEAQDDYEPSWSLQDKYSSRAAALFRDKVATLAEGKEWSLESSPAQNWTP
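Assay system: Rat Arfgap1 GAP domain (His6, aa 1-136), purified enzyme | Buffer or medium: HEPES 25 mM pH 7.5, NaCl 150 mM, MgCl2, DTT | Schedule: GTP hydrolysis reaction 2 h at 25 °C | Signal: FP of antibody-bound GDP Alexa 633 tracer, ex 620/em 688 nm | Measure: Percent inhibition of Arfgap1-stimulated GTP hydrolysis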
H9c2 protect: modulators protecting cardiomyocytes from myocardial damage. H9c2 cardiomyocytes, H2O2 injury protection, ATPLite, 2 h. protection from H2O2 cell death, % at 20 µM. 360,000 tested, 0.63% active;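 active means compounds giving at least 50% protection of heart cells from peroxide-induced death in the single-dose screen, raw or plate-pattern-corrected value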;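 further: 0% = DMSO wells with peroxide and 100% = DMSO wells without peroxide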
ASAP1 inh: inhibitors of human ASAP1 ArfGAP activity. Q9ULH1. ASAP1-stimulated ARF1 GTP hydrolysis, GDP FP detection. inhibition, % at 16.5 µM. 360,000 tested, 0.19% active. AID 624377; in the data active means inhibition above about 25%;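 further: 0% = vehicle with enzyme and substrate and 100% = no enzyme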
Neddylation inh: cullin neddylation inhibition. P61081+Q13564. 360,000 tested, 0.58% active. inhibition, % at 25 µM. TR-FRET cullin neddylation, biochemical; in the data active means inhibition above about 36%
ARFGAP1 confirm: confirmation of rat ARFGAP1 inhibitors; shares compounds with ARFGAP1 inhibitor; ARFGAP1-stimulated ARF1 GTP hydrolysis, GDP tracer FP; inhibition, % at 16.5 µM; 890 tested, 30% active;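 active means average inhibition over triplicates above the hit cutoff set in the earlier primary screen, cut at about 25% in these data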;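 further: 0% = Arfgap1 plus ARF1-GTP with DMSO and 100% = wells lacking Arfgap1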
* = called active by the depositor; · = not tested or not shown.

SMILES	ARFGAP1 inhibitor	H9c2 protect	ASAP1 inh	Neddylation inh	ARFGAP1 confirm
O=C(Nc1ccc(F)cc1)C(c1ccncc1)N1CCN(c2cccc(C(F)(F)F)n2)CC1 (stereo not drawn)	8	·	4	-2	·
COc1ccc(NC(=O)c2cc(-c3ccco3)on2)c(OC)c1	11	-1	16	38	·
COC(=O)C1=C(C)N(Cc2cccc(C(F)(F)F)c2)C(=NCc2ccc(C(F)(F)F)cc2)NC1c1ccc(C(F)(F)F)cc1 (stereo not drawn)	32*	·	19	·	16
CCCOc1ccc(/C=N/NC(=O)c2ccc(Cn3cc([N+](=O)[O-])cn3)o2)cc1	26*	-14	23	-7	33*
Cc1[nH]c2ccccc2c1CC(=O)Nc1ccc(Nc2cccnc2)c(-c2cc(F)cc(F)c2)c1	26*	·	7	·	18
Cc1cc(O)c(C(C)C)cc1C1(c2cc(C(C)C)c(O)cc2C)OC(=O)c2ccccc21	27*	-17	18	6	19
Cc1ccc2nc(CN(C)C(=O)[C@H]3O[C@@H](n4cnc(C(N)=O)n4)[C@H](O)[C@@H]3O)[nH]c2c1	-1	·	1	·	·
CCOc1ccc(C2NC(=O)c3ccccc3O2)cc1OC (stereo not drawn)	8	-1	-8	37	·
O=C(/C=C/c1ccccc1)Nc1nc(-c2ccncc2)cs1	35*	7	4	25	62*
COc1ccc(NC(=O)C(=O)NCCC2CCCCN2S(=O)(=O)c2ccc(F)cc2)cc1 (stereo not drawn)	28*	-4	15	12	3
C[C@H](NC(=O)[C@@H]1CCCN1C(=O)OC(C)(C)C)c1ccccc1	6	·	4	-5	·
CC1(C)Cc2c(cnn2-c2ccccc2)C(=O)/C1=N\NC(=O)c1ccncc1	-13	31	2	-28	·
COc1ccc(CCN2C(=O)NC(NC(=O)CC(C)C)(C(F)(F)F)C2=O)cc1OC (stereo not drawn)	28*	2	-14	1	-3
NS(=O)(=O)c1ccc(Nc2ccc3cc(S(=O)(=O)N4CCCCC4)ccc3n2)cc1	47*	7	24	·	52*
CCOC(=O)Cc1cc(=O)n2[nH]c(C)c(-c3ccc(Cl)cc3)c2n1	0	22	-2	·	·
CCOC(=O)C1=C(C(=O)OCC)C2N(Cc3ccc(C#N)cc3)c3ccccc3[C@@]23C[C@@H](C(=O)OC)N(S(=O)(=O)c2ccc(OC)cc2)C3=N1 (stereo partly drawn)	-2	·	-4	·	·
CCOC(=O)C(CNc1ccc(OCc2ccccc2)cc1)NC(=O)c1ccccc1 (stereo not drawn)	1	·	17	·	·
Oc1ccc(/C=C/c2ccc3cccc(O)c3n2)cc1Br	28*	0	14	·	7
CN(Cc1ccc(Cl)cc1)C(C(=O)NC1CCCCC1)c1ccnc2ccccc12 (stereo not drawn)	-9	3	11	-7	·
Nc1cccc(-c2nc3cc(S(=O)(=O)c4ccc5oc(-c6cccc(N)c6)nc5c4)ccc3o2)c1	26*	4	4	·	21
Cc1nc2ccccc2cc1C(=O)N/N=C/c1cccc([N+](=O)[O-])c1	25*	13	4	-23	8
O=C(NCc1ccccc1)[C@@H]1CCCN1C(=O)[C@H]1CCCN1C(=O)c1ccc(Cl)c(Cl)c1	-1	·	-5	·	·
COc1cc(C(=O)N2CCC(N3CCN(C)CC3)CC2)ccc1Nc1ncc2c(n1)N(C)c1ccccc1C(=O)N2C	16	·	5	·	·
COc1ccc(CNC(=O)c2sc(=O)n(Cc3cc(C(C)=O)ccc3OC)c2C)cc1	-11	6	6	-109	·
Clc1cc2c(cc1/C=N/Nc1nc(N3CCOCC3)nc(N3CCOCC3)n1)OCO2	-5	27	-9	0	·
SMILES	ARFGAP1 inhibitor	H9c2 protect	ASAP1 inh	Neddylation inh	ARFGAP1 confirm
CS(=O)(=O)N(CC(=O)N1CCN(c2ccccc2F)CC1)c1ccc2c(c1)OCCO2	34*	0	-6	-2	-4
COc1ccccc1NC(=O)CSc1ccc2nnc(-c3ccncc3)n2n1	-1	18	1	-3	·
Nc1cc(Cl)nnc1Cl	25*	0	-2	-4	3
COc1ccc(CNC(=O)CCS(=O)(=O)c2ccc3c(c2)NC(=O)CS3)cc1	25*	8	1	-15	-3
COc1cc2c3c(c1OC)C1(C=CC(=O)C=C1)CC3N(C(C)=O)CC2 (stereo not drawn)	29*	24	-16	1	8
COc1cc(-c2nnc(COC(=O)CSc3cc(C)c4ccccc4n3)o2)cc(OC)c1OC	3	23	-1	-18	·
